# Source: PubChem BioAssay (The Scripps Research Institute Molecular Screening Center)
# TAAR1 antag: human TAAR1 antagonism | Q96RJ0 | AID 624466 | actives 1.5% (n = 360,000) | inhibition, % at 3 µM | CHO RD-HGA16 TAAR1, Fluo-8 calcium fluorescence, antagonist;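 active means inhibition above a per-plate cutoff, the mean inhibition of test compounds on that plate plus 3 SD, cut at about 49% in these data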;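 further: 0% = DMSO plus EC80 beta-PEA response and 100% = DMSO alone without agonist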
# Target sequence (Q96RJ0 whole entry, looked up): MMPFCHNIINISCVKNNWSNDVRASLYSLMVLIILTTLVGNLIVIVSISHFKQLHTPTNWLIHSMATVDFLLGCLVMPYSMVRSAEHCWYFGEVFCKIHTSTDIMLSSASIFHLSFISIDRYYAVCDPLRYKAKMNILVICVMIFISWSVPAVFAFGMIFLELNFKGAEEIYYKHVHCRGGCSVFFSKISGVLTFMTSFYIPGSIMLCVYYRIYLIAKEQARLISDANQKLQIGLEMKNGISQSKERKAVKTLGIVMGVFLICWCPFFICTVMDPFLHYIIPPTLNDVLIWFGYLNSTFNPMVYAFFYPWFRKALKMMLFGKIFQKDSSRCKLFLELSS
#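 Material: CHO RD-HGA16 cells bearing hTAAR1; compound dosing: one-point dosing, 3 µM nominal final; schedule: dye loading 75 min at 37 °C, then 30 min room temperature; measured by: calcium fluorescence with Fluo-8; control set: vehicle and agonist controls; replication: n of 1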
# rCAG RNA binder: r(CAG) repeat RNA binding. TO-PRO-1 dye displacement fluorescence. inhibition, % at 3 µM. actives 1.3% (n = 370,000);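 active means inhibition above the plate cutoff, the mean of all test compounds on that plate plus 3 SD, cut at about 35% in these data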;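 further: 0% = DMSO alone and 100% = 100 µM mitoxantrone as full dye displacement; higher means more dye released from RNA so lower well fluorescence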
# TAAR1 ag: human TAAR1 agonism; Q96RJ0; CHO RD-HGA16 TAAR1, Fluo-8 calcium fluorescence; vehicle wells 0%, saturating PEA agonist 100%; activation, % at 3 µM; actives 0.99% (n = 360,000);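 active means activation above the mean activation of all test compounds in the run plus 3 SD, cut at about 38% in these data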
#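 Assay system: CHO-derived RD-HGA16 cells with stable Gα16 and human TAAR1; timing: 17-24 h seeding, 75 min 37 °C dye, 30 min RT; read-out: % activation from peak over basal fluorescence ratio, DMSO-to-PEA scaled; measured by: kinetic Fluo-8 calcium fluorescence; benchmarks: low control DMSO, high control PEA (EC100); doses: 3 µM single concentration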
# NS3 helicase inh: blocks Hepatitis C virus NS3 helicase unwinding; NS3 helicase DNA unwinding, Cy5 molecular beacon fluorescence; inhibition, % at 10.9 µM; actives 0.56% (n = 290,000);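 active means inhibition above the mean of all tested compounds plus 3 SD, set per campaign, cut at about 35% in these data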;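 further: 0% = DMSO wells and 100% = thioflavine S control wells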
#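 Assay system – hepatitis C virus NS3 helicase domain fragment enzyme · Buffer or medium – MOPS pH 6.5, MgCl2, DTT, Tween20, BSA · Reagent – Cy5/quencher beacon DNA duplex and ATP to start · Compound – single 10.9 µM dose · Timing – 1 h at 25 °C · Technique – Cy5 beacon fluorescence read at start and 1 h · Measure – % inhibition of unwinding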
# HCV core dimer: HCV core protein dimerization inhibition; TR-FRET GST/Flag-core106 dimerization, 1536-well; inhibition, % at 5 µM; actives 0.33% (n = 300,000); AID 1899;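 active means inhibition above the mean of all tested compounds plus 3 SD, set per screening campaign, cut at about 45% in these data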
#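 System: GST-tagged and Flag-tagged HCV core protein residues 1-106 / Input: core106 proteins, GST 13.5 nM and Flag 17 nM / Buffer or medium: KF-containing HEPES buffer, pH 7.45, DTT, CHAPS, BSA / Probe or stimulus: Eu-anti-GST and XL665-anti-Flag labelled anti-tag antibodies / Schedule: 4 h, 22.5 °C incubation / Technique: TR-FRET 671 and 617 nm emission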
# TAAR1 nonsel count: nonselective antagonism, TAAR1 counter-screen. counterscreen cell line, calcium fluorescence, antagonist mode. inhibition, % at 3 µM. shares compounds with TAAR1 antag. actives 77% (n = 2,400); in the data active means inhibition above about 22%;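 further: CHO-Ga16 host cells stimulated with ATP at an EC80 level; 0% = agonist EC80 plus vehicle and 100% = vehicle without agonist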
# TAAR1 ant conf: confirmation of human TAAR1 antagonists | shares compounds with TAAR1 antag | actives 40% (n = 2,400) | inhibition, % at 3 µM | TAAR1-expressing cells, fluorescence antagonist read-out; in the data active means inhibition above about 49%;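 further: CHO-Ga16 host cells challenged with agonist PEA near its EC80; 0% = agonist at EC80 plus vehicle and 100% = vehicle with no agonist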
# Ga16 nonsel ag: nonselective Ga16 agonism, counter-screen | activation, % at 3 µM | shares compounds with TAAR1 antag | AID 651953 | Ga16-expressing cells, calcium fluorescence, agonist counterscreen | actives 18% (n = 2,400); in the data active means activation above about 12%;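 further: 0% = vehicle wells and 100% = saturating stimulus response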
# TAAR1 ag count: activates human TAAR1 in antagonist counter-screen | shares compounds with TAAR1 antag | hTAAR1 cell line, fluorescence activation, agonist mode | activation, % at 3 µM | actives 2% (n = 2,400); in the data active means activation above about 37%;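 further: CHO cells stably expressing TAAR1 with calcium dye readout; 0% = DMSO vehicle and 100% = full agonist response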
# * = called active by the depositor; · = no result shown. An excerpt weighted towards active compounds, which were near 3.7% of everything screened.
SMILES,TAAR1 antag,rCAG RNA binder,TAAR1 ag,NS3 helicase inh,HCV core dimer,TAAR1 nonsel count,TAAR1 ant conf,Ga16 nonsel ag,TAAR1 ag count
NC(=O)c1nsc(C(=O)N(Cc2ccco2)C(C(=O)NC2CCCC2)c2ccc(O)cc2)c1N (configuration not stated),53*,-1,9,4,·,22*,45,7,7
O=C(O)c1ccc(C#Cc2cccc(F)c2)cn1,·,4,·,·,·,·,·,·,·
COc1ccc(Cl)cc1NC(=O)CN(C)C(=O)c1cn(-c2ccccc2)nc1-c1cccnc1,58*,4,13,·,1,33*,47,7,5
O=c1[nH]c2ccccc2cc1CN(Cc1ccco1)S(=O)(=O)c1ccc(F)cc1,54*,2,10,2,1,23*,44,10,18
COc1cc(-c2cc(C(=O)Nc3ccc(N4CCOCC4)cc3)c3ccccc3n2)cc(OC)c1OC,72*,8,13,-22,6,32*,51*,7,6
CCN(Cc1cc2ccccc2[nH]c1=O)S(=O)(=O)c1ccc(OC)cc1,-18,-2,6,-9,-5,·,·,·,·
C=CCN(CC#Cc1ccc(C)cc1)Cc1ccc(OC)cc1OC,·,4,·,·,·,·,·,·,·
CCOC(=O)[C@@]12CCCC3=C1N(CCC3)C(=O)[C@H]2CC(=O)NCCc1ccccc1OC,·,0,·,·,·,·,·,·,·
O=S(=O)(NCc1cn(Cc2ccccc2)nn1)c1ccccc1Br,·,7,·,·,·,·,·,·,·
CCOc1ccc(NC(=O)CCC(=O)N2CCSc3ccccc32)cc1,62*,3,10,2,6,25*,35,7,5
Cc1n[nH]c(C)c1S(=O)(=O)NCCc1c[nH]c2ccccc12,·,2,·,·,·,·,·,·,·
CCCC[C@H]1C2CC(OC(=O)Nc3cccc(C(F)(F)F)c3)C(C2)[C@H]2CCCCN21 (some centres not stated),·,-2,·,·,·,·,·,·,·
CCOC(=O)c1cnc2ccc(C)cc2c1Nc1ccc(N2CCOCC2)cc1,61*,-6,10,-27,-5,30*,58*,13*,19
COC(=O)[C@]12C[C@H](CC(=O)NCc3cccc4ccccc34)C(=O)N(CCc3ccc(OC)c(OC)c3)C1=C[C@H](C(C)C)O[C@@H]2C1CC1,·,7,·,·,·,·,·,·,·
CN(CCO)c1ccc2c(c1)Oc1ccccc1CN(Cc1cn(Cc3ccc(F)cc3)nn1)S2(=O)=O,·,1,·,·,·,·,·,·,·
COC(=O)[C@]12C[C@H](CC(=O)NCCCCc3ccccc3)C(=O)N(Cc3ccco3)C1=C[C@H](C(C)C)O[C@@H]2C1CC1,·,1,·,·,·,·,·,·,·
COc1ccc(S[C@]2(C(=O)N(C)C)CC(=O)N(c3ccc(Cl)cc3)[C@@H]2c2ccc(OC)cc2)cc1,·,4,·,·,·,·,·,·,·
CC(=O)c1ccc(NC(=O)c2ccc(S(=O)(=O)c3ccccc3)cc2)cc1,69*,4,21,-3,-3,39*,61*,12*,16
C[C@H]1CN(C(=O)OC(C)(C)C)CCN1c1ccc(N2CCS(=O)(=O)CC2)c(C#N)c1,67*,3,21,·,·,47*,60*,16*,13
CC1=NOC(=O)/C1=C\c1ccc(-c2ccc(Cl)cc2Cl)o1,53*,13,14,37*,·,79*,72*,29*,25
COc1ccc(-c2cc(C(=O)N(C)Cc3cccc(OC)c3OC)c3ccccc3n2)cc1OC,62*,2,12,-14,6,28*,48,6,7
CN1C(=O)CSc2ccc(NC(=O)Nc3ccccn3)cc21,70*,3,16,9,4,21,49*,8,7
Nc1c(C(=O)N/N=C/c2cccnc2)oc2nc(-c3ccco3)cc(-c3ccco3)c12,-7,12,3,30,16,·,·,·,·
